Measured values published in ChEMBL document CHEMBL4184148 (Bioorg Med Chem Lett, 2017).

Assays:
[1] = system: HEK293; experiment: Cytotoxicity against human HEK293 cells assessed as reduction in cell viability up to 33.3 uM after 72 hrs by CellTiter-Glo assay relative to control; format: cell-based; settings: hek293, 72 h
In short: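 Cells were treated across a dose-response range for 72 h, and viability was read by CellTiter-Glo luminescence. Measurements were made in triplicate and reported with standard error.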

[2] = target: Activin receptor type-2A (Homo sapiens) (UniProt P27037); experiment: Binding affinity to wild-type human ACVR2A (V171 to T499 residues) expressed in Escherichia coli BL21 at 1 uM by Kinomescan method relative to control
[3] = target: Calcium/calmodulin-dependent protein kinase type 1D (Homo sapiens) (UniProt Q8IU85); experiment: Binding affinity to wild-type human partial length CAMK1D (M1 to K299 residues) expressed in Escherichia coli BL21 at 1 uM by Kinomescan method relative to control
[4] = target: Cyclin-dependent kinase 2 (Homo sapiens) (UniProt P24941); experiment: Binding affinity to wild-type human full length CDK2 (M1 to L298 residues) expressed in Escherichia coli BL21 at 1 uM by Kinomescan method relative to control
[5] = target: Cyclin-dependent kinase-like 2 (Homo sapiens) (UniProt Q92772); experiment: Binding affinity to wild-type human partial length CDKL2 (M1 to D327 residues) expressed in Escherichia coli BL21 at 1 uM by Kinomescan method relative to control
[6] = target: Casein kinase I isoform gamma-3 (Homo sapiens) (UniProt Q9Y6M4); experiment: Binding affinity to wild-type human full length CSNK1G3 (M1 to K447 residues) expressed in Escherichia coli BL21 at 1 uM by Kinomescan method relative to control
In short: (§1)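 Run as one kinome-wide competition binding panel with each compound at a single fixed concentration. Results were plotted as a kinome-wide selectivity map.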

[7] = target: Death-associated protein kinase 1 (Homo sapiens) (UniProt P53355); experiment: Binding affinity to wild-type human partial length DAPK1 (M1 to F296 residues) expressed in Escherichia coli BL21 at 1 uM by Kinomescan method relative to control
[8] = target: Myotonin-protein kinase (Homo sapiens) (UniProt Q09013); experiment: Binding affinity to wild-type human partial length DMPK (V47 to V415 residues) expressed in Escherichia coli BL21 at 1 uM by Kinomescan method relative to control
[9] = target: Ephrin type-B receptor 6 (Homo sapiens) (UniProt O15197); experiment: Binding affinity to wild-type human partial length EPHB6 (Q634 to P948 residues) expressed in HEK293 cells at 1 uM by Kinomescan method relative to control; format: cell-based
[10] = target: Insulin-like growth factor 1 receptor (Homo sapiens) (UniProt P08069); experiment: Binding affinity to wild-type human partial length IGF1R (L972 to D1294 residues) expressed in Escherichia coli BL21 at 1 uM by Kinomescan method relative to control
[11] = target: Inhibitor of nuclear factor kappa-B kinase subunit beta (Homo sapiens) (UniProt O14920); experiment: Binding affinity to wild-type human full length IKK-beta (M1 to S756 residues) expressed in HEK293 cells at 1 uM by Kinomescan method relative to control; format: cell-based; in short: as §1
[12] = system: Mast/stem cell growth factor receptor Kit (Homo sapiens), P10721 [A829P]; experiment: Binding affinity to human partial length KIT A829P mutant (I571 to D952 residues) expressed in HEK293 cells at 1 uM by Kinomescan method relative to control; format: cell-based
[13] = target: Serine/threonine-protein kinase MAK (Homo sapiens) (UniProt P20794); experiment: Binding affinity to wild-type human partial length MAK (M1 to P314 residues) expressed in Escherichia coli BL21 at 1 uM by Kinomescan method relative to control
[14] = target: Mitogen-activated protein kinase kinase kinase kinase 2 (Homo sapiens) (UniProt Q12851); experiment: Binding affinity to wild-type human partial length MAP4K2 (M1 to G318 residues) expressed in HEK293 cells at 1 uM by Kinomescan method relative to control; format: cell-based
[15] = target: Myosin light chain kinase 2, skeletal/cardiac muscle (Homo sapiens) (UniProt Q9H1R3); experiment: Binding affinity to wild-type human partial length MYLK2 (D258 to K570 residues) expressed in Escherichia coli BL21 at 1 uM by Kinomescan method relative to control
[16] = target: Myosin light chain kinase family member 4 (Homo sapiens) (UniProt Q86YV6); experiment: Binding affinity to wild-type human partial length MYLK4 (V79 to S380 residues) expressed in Escherichia coli BL21 at 1 uM by Kinomescan method relative to control
[17] = target: Mitogen-activated protein kinase 12 (Homo sapiens) (UniProt P53778); experiment: Binding affinity to wild-type human full length p38-gamma (M1 to L367 residues) expressed in HEK293 cells at 1 uM by Kinomescan method relative to control; format: cell-based
In short: (§2)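 Kinome-wide competition binding panel run by an outside provider, with each compound tested at a single concentration. Activity is read against the kinase panel.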

[18] = target: Phosphatidylinositol 4-kinase beta (Homo sapiens) (UniProt Q9UBF8); experiment: Binding affinity to wild-type human full length PIK4CB (M1 to M828 residues) expressed in HEK293 cells at 1 uM by Kinomescan method relative to control; format: cell-based; in short: as §2
[19] = target: Proto-oncogene tyrosine-protein kinase ROS (Homo sapiens) (UniProt P08922); experiment: Binding affinity to wild-type human partial length ROS1 (A1921 to N2240 residues) expressed in Escherichia coli BL21 at 1 uM by Kinomescan method relative to control
[20] = target: Ribosomal protein S6 kinase alpha-1 (Homo sapiens) (UniProt Q15418); experiment: Binding affinity to wild-type human partial length C-terminal RSK1 kinase domain 2 (P360 to L681 residues) expressed in Escherichia coli BL21 at 1 uM by Kinomescan method relative to control
[21] = target: NUAK family SNF1-like kinase 2 (Homo sapiens) (UniProt Q9H093); experiment: Binding affinity to wild-type human partial length SNARK (P22 to A333 residues) expressed in HEK293 cells at 1 uM by Kinomescan method relative to control; format: cell-based
[22] = target: TRAF2 and NCK-interacting protein kinase (Homo sapiens) (UniProt Q9UKE5); experiment: Binding affinity to wild-type human partial length TNIK (D4 to K311 residues) expressed in Escherichia coli BL21 at 1 uM by Kinomescan method relative to control
[23] = target: Testis-specific serine/threonine-protein kinase 3 (Homo sapiens) (UniProt Q96PN8); experiment: Binding affinity to wild-type human full length TSSK3 (M1 to T268 residues) expressed in HEK293 cells at 1 uM by Kinomescan method relative to control; format: cell-based; in short: as §2
[24] = target: Serine/threonine-protein kinase WNK1 (Homo sapiens) (UniProt Q9H4A3); experiment: Binding affinity to wild-type human partial length WNK1 (Q194 to A490 residues) expressed in HEK293 cells at 1 uM by Kinomescan method relative to control; format: cell-based
[25] = target: Serine/threonine-protein kinase WNK4 (Homo sapiens) (UniProt Q96J92); experiment: Binding affinity to wild-type human partial length WNK4 (A31 to D461 residues) expressed in HEK293 cells at 1 uM by Kinomescan method relative to control; format: cell-based

Chain of Phosphatidylinositol 4-kinase beta (Homo sapiens) (Q9UBF8 2-816 limits assumed): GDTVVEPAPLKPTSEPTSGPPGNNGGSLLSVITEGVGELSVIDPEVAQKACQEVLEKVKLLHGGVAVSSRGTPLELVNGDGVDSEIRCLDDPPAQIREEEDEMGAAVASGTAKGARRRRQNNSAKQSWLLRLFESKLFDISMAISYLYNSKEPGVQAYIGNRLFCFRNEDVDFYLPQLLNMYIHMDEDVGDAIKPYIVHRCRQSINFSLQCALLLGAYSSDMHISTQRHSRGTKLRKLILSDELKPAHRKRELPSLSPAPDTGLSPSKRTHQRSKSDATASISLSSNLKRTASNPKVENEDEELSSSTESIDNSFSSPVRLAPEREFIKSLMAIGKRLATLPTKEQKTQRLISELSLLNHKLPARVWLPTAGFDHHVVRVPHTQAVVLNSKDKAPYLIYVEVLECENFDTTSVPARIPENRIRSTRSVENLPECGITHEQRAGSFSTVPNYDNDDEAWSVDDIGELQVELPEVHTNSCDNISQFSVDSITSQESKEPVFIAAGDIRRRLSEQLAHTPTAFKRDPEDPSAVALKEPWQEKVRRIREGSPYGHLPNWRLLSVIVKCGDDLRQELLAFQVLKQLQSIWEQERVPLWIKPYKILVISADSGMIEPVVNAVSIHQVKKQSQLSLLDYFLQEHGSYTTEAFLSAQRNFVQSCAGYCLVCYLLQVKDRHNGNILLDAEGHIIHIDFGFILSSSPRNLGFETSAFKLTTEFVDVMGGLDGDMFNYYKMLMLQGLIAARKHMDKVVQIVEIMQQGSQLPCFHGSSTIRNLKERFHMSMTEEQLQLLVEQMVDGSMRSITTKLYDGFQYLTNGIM
Chain of Activin receptor type-2A (Homo sapiens) (P27037 whole entry, the tested form may be a part): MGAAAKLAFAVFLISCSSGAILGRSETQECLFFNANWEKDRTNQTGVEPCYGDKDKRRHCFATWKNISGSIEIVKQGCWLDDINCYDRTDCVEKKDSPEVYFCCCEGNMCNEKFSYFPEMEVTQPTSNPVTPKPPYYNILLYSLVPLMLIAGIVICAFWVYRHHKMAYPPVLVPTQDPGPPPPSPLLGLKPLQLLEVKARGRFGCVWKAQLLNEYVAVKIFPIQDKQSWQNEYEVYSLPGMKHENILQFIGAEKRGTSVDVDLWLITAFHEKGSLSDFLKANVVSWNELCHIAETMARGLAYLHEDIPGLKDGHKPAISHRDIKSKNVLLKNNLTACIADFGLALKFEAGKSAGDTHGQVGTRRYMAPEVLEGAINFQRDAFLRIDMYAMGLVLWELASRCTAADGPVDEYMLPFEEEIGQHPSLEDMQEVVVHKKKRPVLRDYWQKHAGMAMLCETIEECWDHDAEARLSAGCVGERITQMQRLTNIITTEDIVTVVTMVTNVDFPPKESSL
Chain of Death-associated protein kinase 1 (Homo sapiens) (P53355 whole entry, looked up, the tested form may be a part): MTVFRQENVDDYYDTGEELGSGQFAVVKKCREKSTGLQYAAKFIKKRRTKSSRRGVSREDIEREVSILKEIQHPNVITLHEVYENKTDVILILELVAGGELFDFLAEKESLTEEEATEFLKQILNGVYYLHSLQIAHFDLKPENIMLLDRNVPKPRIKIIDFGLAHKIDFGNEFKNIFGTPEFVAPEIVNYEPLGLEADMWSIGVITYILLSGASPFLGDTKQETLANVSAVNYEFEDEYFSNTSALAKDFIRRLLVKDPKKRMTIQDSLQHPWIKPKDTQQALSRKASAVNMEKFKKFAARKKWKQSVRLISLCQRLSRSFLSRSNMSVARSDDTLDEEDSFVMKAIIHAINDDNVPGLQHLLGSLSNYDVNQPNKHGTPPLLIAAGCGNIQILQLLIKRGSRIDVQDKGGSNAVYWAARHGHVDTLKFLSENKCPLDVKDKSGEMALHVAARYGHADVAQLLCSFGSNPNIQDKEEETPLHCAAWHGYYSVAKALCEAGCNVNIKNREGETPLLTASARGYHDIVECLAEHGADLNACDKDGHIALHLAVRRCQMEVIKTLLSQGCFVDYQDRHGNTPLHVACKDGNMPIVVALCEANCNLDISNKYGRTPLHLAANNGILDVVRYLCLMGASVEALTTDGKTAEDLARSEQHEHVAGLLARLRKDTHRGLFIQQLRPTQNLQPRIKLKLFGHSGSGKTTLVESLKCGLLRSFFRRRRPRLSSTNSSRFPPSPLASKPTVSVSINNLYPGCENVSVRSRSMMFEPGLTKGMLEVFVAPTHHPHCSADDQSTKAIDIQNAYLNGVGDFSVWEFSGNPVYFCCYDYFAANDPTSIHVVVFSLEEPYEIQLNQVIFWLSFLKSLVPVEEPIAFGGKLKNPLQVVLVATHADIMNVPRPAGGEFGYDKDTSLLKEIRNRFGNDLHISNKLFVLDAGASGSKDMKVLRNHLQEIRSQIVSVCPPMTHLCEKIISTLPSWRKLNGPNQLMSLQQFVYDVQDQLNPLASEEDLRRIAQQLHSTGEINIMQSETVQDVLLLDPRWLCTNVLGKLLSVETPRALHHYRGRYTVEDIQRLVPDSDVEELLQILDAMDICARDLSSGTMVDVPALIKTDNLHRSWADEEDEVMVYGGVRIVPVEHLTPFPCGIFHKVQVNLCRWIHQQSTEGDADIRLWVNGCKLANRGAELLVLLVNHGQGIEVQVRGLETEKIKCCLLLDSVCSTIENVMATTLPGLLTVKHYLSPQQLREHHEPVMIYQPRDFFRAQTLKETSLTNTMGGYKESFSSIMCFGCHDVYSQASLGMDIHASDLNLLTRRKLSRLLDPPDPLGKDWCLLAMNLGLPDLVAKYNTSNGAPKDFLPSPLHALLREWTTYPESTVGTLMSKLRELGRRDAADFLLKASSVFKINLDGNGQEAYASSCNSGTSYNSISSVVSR
Chain of Testis-specific serine/threonine-protein kinase 3 (Homo sapiens) (Q96PN8 whole entry, the tested form may be a part): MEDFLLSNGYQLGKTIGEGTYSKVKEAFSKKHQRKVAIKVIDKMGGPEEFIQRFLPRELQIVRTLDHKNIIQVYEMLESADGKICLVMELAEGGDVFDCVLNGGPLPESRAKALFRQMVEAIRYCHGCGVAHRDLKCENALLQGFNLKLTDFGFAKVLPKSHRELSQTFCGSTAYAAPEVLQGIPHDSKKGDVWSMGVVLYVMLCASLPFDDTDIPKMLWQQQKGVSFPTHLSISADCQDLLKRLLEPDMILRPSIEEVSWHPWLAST
Chain of Mast/stem cell growth factor receptor Kit (Homo sapiens), P10721 [A829P] (P10721 whole entry A829P, the tested form may be a part): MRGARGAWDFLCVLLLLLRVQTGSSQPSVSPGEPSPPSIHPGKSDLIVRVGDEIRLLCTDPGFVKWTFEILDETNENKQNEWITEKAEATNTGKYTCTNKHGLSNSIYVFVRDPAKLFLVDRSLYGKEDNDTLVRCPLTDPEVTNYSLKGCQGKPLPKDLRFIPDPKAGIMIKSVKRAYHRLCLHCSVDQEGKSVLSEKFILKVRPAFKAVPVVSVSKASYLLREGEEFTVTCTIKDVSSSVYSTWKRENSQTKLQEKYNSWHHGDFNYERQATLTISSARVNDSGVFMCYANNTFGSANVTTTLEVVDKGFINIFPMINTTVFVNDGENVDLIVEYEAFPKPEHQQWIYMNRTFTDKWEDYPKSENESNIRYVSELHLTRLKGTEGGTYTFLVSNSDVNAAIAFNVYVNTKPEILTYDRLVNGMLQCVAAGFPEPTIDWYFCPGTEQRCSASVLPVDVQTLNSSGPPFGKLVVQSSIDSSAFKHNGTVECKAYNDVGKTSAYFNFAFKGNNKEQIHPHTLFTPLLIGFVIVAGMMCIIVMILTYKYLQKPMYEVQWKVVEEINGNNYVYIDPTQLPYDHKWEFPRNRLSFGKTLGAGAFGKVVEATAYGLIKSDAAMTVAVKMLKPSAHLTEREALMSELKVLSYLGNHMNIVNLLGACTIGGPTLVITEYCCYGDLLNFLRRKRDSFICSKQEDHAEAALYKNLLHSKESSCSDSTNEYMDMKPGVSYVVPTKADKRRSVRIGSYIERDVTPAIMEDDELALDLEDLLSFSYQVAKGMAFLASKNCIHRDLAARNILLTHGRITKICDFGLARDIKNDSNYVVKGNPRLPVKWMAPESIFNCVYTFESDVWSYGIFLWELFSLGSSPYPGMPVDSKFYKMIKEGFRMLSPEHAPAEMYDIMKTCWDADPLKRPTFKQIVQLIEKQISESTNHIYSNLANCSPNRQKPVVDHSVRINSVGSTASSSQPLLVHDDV
Chain of Myosin light chain kinase 2, skeletal/cardiac muscle (Homo sapiens) (Q9H1R3 whole entry, the tested form may be a part): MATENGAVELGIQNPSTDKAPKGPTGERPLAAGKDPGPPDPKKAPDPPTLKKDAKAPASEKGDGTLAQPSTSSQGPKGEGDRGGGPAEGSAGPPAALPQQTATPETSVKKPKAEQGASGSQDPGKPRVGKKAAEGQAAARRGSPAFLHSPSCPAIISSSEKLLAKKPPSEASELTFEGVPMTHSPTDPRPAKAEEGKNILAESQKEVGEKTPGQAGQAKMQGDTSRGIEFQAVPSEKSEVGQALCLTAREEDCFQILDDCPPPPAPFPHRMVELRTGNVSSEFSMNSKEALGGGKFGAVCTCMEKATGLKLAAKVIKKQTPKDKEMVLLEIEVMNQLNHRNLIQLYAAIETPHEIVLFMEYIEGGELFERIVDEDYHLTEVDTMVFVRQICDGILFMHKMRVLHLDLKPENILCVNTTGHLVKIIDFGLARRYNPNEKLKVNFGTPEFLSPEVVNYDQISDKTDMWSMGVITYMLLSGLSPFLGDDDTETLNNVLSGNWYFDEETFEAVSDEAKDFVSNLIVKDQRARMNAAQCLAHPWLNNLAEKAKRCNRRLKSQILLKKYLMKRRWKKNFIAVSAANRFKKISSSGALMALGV
Chain of Myosin light chain kinase family member 4 (Homo sapiens) (Q86YV6 whole entry, the tested form may be a part): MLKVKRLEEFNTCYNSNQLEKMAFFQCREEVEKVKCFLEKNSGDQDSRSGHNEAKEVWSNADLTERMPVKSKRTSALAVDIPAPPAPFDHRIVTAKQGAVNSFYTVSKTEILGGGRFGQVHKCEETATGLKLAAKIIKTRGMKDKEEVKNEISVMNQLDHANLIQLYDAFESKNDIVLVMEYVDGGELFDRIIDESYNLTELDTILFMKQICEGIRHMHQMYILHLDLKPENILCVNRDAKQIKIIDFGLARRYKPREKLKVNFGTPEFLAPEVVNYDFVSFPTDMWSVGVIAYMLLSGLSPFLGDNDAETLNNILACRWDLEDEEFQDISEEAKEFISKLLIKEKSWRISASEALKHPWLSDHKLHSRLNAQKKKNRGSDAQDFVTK

CCC(=O)Nc1ccc(C(=O)Nc2ccc(Nc3ncc4c(n3)N(C)c3ccc(C)cc3C(=O)N4C)cc2)cc1 showed an Activity [1] of 50%, an Activity [2] of 100% and an Activity [3] of 88%. The Activity [4] was 97%, the Activity [5] was 100% and the Activity [6] was 97%. It also gave an Activity [7] of 90%, an Activity [8] of 100% and an Activity [9] of 77%. For the same molecule, the Activity [10] was 84%, the Activity [11] was 95% and the Activity [12] was 54%. The Activity [13] was 100%, the Activity [14] was 97% and the Activity [15] was 56%. For the same molecule, the Activity [16] was 100%, the Activity [17] was 86% and the Activity [18] was 88%. For the same molecule, the Activity [19] was 81%, the Activity [20] was 99% and the Activity [21] was 65%. It also gave an Activity [22] of 100%, an Activity [23] of 59% and an Activity [24] of 100%. For the same molecule, the Activity [25] was 85%.

In the case of C=CC(=O)Nc1ccc(C(=O)Nc2ccc(Nc3ncc4c(n3)N(C)c3ccc(C)cc3C(=O)N4C)cc2)cc1, the Activity [1] is reported as 50%, the Activity [2] is reported as 100% and the Activity [3] is reported as 100%. For the same molecule, the Activity [4] was 100%, the Activity [5] was 86% and the Activity [6] was 100%. It also gave an Activity [7] of 100%, an Activity [8] of 96% and an Activity [9] of 96%. For the same molecule, the Activity [10] was 100%, the Activity [11] was 97% and the Activity [12] was 99%. The Activity [13] was 78%, the Activity [14] was 92% and the Activity [15] was 87%. For the same molecule, the Activity [16] was 100%, the Activity [17] was 67% and the Activity [18] was 80%. For the same molecule, the Activity [19] was 98%, the Activity [20] was 96% and the Activity [21] was 93%. The Activity [22] was 100%, the Activity [23] was 100% and the Activity [24] was 100%. It also gave an Activity [25] of 99%.
